ChEMBL document CHEMBL1795344, “Design, synthesis and antitumor evaluation of phenyl N-mustard-quinazoline conjugates” (Bioorg Med Chem, 2011)
Calls of active or inactive are those of the source. The calls are words filed in the database; no cut-off is given here.

How the values were obtained:
MX1 [1] = assay: Cytotoxicity against human MX1 cells after 72 hrs by SRB assay; assay type: functional, cell-based; details: MX1, 72 h
Summary of the method: (§1)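 MX-1 and HCT-116 solid tumor cells were exposed 72 h, with growth read by SRB staining on a microplate spectrophotometer. IC50 came from median-effect analysis of dose-effect data at six or seven concentrations.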

CCRF-CEM [2] = assay: Ratio of IC50 for human taxol-resistant CCRF-CEM cells to IC50 for human CCRF-CEM cells; assay type: functional
CCRF-CEM [3] = assay: Cytotoxicity against human CCRF-CEM cells after 72 hrs by XTT assay; assay type: functional, cell-based
Summary of the method: (§2)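 CCRF-CEM and its Taxol- and vinblastine-resistant sublines were incubated 72 h, then given phenazine methosulfate-XTT for 6 h at 37 °C. Absorbance was read at 450 and 630 nm. IC50 came from median-effect analysis of dose-effect data at six or seven concentrations.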

HCT-116 = assay: Cytotoxicity against human HCT116 cells after 72 hrs by SRB assay; assay type: functional, cell-based; details: HCT-116, 72 h; summary of the method: as §1
CCRF-CEM [4] = assay: Ratio of IC50 for human vinblastine-resistant CCRF-CEM cells to IC50 for human CCRF-CEM cells; assay type: functional
CCRF-CEM [5] = assay: Cytotoxicity against human vinblastine-resistant CCRF-CEM cells after 72 hrs by XTT assay; assay type: functional, cell-based; summary of the method: as §2
CCRF-CEM [6] = assay: Cytotoxicity against human taxol-resistant CCRF-CEM cells after 72 hrs by XTT assay; assay type: functional, cell-based; summary of the method: as §2
PC-3 [7] = assay: Cytotoxicity against human PC3 cells after 72 hrs by Alamar blue assay; assay type: functional, cell-based; details: PC-3, 72 h
Summary of the method: (§3)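 H1299 and PC3 cells were exposed 72 h, then given Alamar blue for 6 h at 37 °C. Absorbance was read at 570 and 600 nm. IC50 came from median-effect analysis of dose-effect data at six or seven concentrations.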

Nucleic Acid [8] = assay: Induction of pEGFP-N1 plasmid DNA interstrand cross-linking at 1 to 20 uM by alkaline agarose gel shift assay; assay type: nucleic-acid assay
Summary of the method: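 pEGFP-N1 plasmid DNA (1500 ng) was incubated with compound (1, 10, 20 μM) in 3 mM NaCl/1 mM sodium phosphate pH 7.4/1 mM EDTA for 2 h at 37 °C. It was then BamHI-linearized, ethanol-precipitated and denatured in 0.5 N NaOH-10 mM EDTA. Samples were run on a 0.8% alkaline agarose gel at 4 °C, 18 V for 22 h, stained with ethidium bromide.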

[9] = Cytotoxicity against human H1299 cells after 72 hrs by Alamar blue assay; assay type: functional, cell-based; details: NCI-H1299, 72 h; summary of the method: as §3
Mus musculus [10] = assay: Toxicity in human PC3 cells xenografted athymic nude Swiss mouse assessed as mouse mortality at 55 mg/kg, iv every two days for six times; assay type: organism-based, PC-3; design: dose 55 mg/kg, route intravenous; details: in vivo
Mus musculus [11] = assay: Toxicity in human PC3 cells xenografted athymic nude Swiss mouse assessed as body weight loss at 55 mg/kg, iv every two days for six times relative to control; assay type: organism-based, PC-3; design: dose 55 mg/kg, route intravenous; details: in vivo
[12] = Cell cycle arrest in human H1299 cells assessed as accumulation at sub G1 phase at 20 uM after 24 hrs using propidium iodide staining by flow cytometry (reference value: 8.8 +/- 6.9%); assay type: functional, cell-based; details: NCI-H1299
Summary of the method: (§4)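 H1299 cells were exposed 24 h, then trypsinized, PBS-washed and fixed in ice-cold 70% ethanol for 30 min. They were stained with 4 μg/mL propidium iodide in PBS containing 1% Triton X-100 and 0.1 mg/mL RNase A. Cell-cycle distribution was read by flow cytometry.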

Mus musculus [13] = assay: Toxicity in human MX1 cells xenografted athymic nude Swiss mouse assessed as body weight loss at 30 mg/kg, iv every two days for three times followed by 35 mg/kg, iv every two days for 5 times relative to control; assay type: organism-based; details: in vivo
[14] = Cell cycle arrest in human H1299 cells assessed as accumulation at S phase at 5 uM after 24 hrs using propidium iodide staining by flow cytometry (reference value: 24.9 +/- 3.3%); assay type: functional, cell-based; details: NCI-H1299; summary of the method: as §4
MX1 [15] = assay: Antitumor activity against human MX1 cells xenografted in athymic nude Swiss mouse assessed as tumor growth inhibition at 30 mg/kg, iv every two days for three times followed by 35 mg/kg, iv every two days for 5 times relative to control; assay type: functional; design: scale not given: the % may be the effect or the level left
[16] = Cell cycle arrest in human H1299 cells assessed as accumulation at G2/M phase at 20 uM after 24 hrs using propidium iodide staining by flow cytometry (reference value: 21.5 +/- 0.6%); assay type: functional, cell-based; details: NCI-H1299; summary of the method: as §4
PC-3 [17] = assay: Anticancer activity against human PC3 cells xenografted in athymic nude Swiss mouse assessed as tumor growth inhibition at 55 mg/kg, iv every two days for six times relative to control; assay type: functional; design: scale not given: the % may be the effect or the level left
[18] = Cell cycle arrest in human H1299 cells assessed as accumulation at S phase at 10 uM after 24 hrs using propidium iodide staining by flow cytometry (reference value: 24.9 +/- 3.3%); assay type: functional, cell-based; details: NCI-H1299; summary of the method: as §4
[19] = Cell cycle arrest in human H1299 cells assessed as accumulation at S phase at 20 uM after 24 hrs using propidium iodide staining by flow cytometry (reference value: 24.9 +/- 3.3%); assay type: functional, cell-based; details: NCI-H1299; summary of the method: as §4
[20] = Cell cycle arrest in human H1299 cells assessed as accumulation at G2/M phase at 5 uM after 24 hrs using propidium iodide staining by flow cytometry (reference value: 21.5 +/- 0.6%); assay type: functional, cell-based; details: NCI-H1299; summary of the method: as §4
[21] = Cell cycle arrest in human H1299 cells assessed as accumulation at sub G1 phase at 5 uM after 24 hrs using propidium iodide staining by flow cytometry (reference value: 8.8 +/- 6.9%); assay type: functional, cell-based; details: NCI-H1299; summary of the method: as §4
[22] = Cell cycle arrest in human H1299 cells assessed as accumulation at G1 phase at 10 uM after 24 hrs using propidium iodide staining by flow cytometry (reference value: 44.8 +/- 3%); assay type: functional, cell-based; details: NCI-H1299; summary of the method: as §4
[23] = Cell cycle arrest in human H1299 cells assessed as accumulation at sub G1 phase at 10 uM after 24 hrs using propidium iodide staining by flow cytometry (reference value: 8.8 +/- 6.9%); assay type: functional, cell-based; details: NCI-H1299; summary of the method: as §4
Mus musculus [24] = assay: Toxicity in human MX1 cells xenografted athymic nude Swiss mouse assessed as mouse mortality at 30 mg/kg, iv every two days for three times followed by 35 mg/kg, iv every two days for 5 times; assay type: organism-based; details: in vivo
[25] = Cell cycle arrest in human H1299 cells assessed as accumulation at G1 phase at 20 uM after 24 hrs using propidium iodide staining by flow cytometry (reference value: 44.8 +/- 3%); assay type: functional, cell-based; details: NCI-H1299; summary of the method: as §4
[26] = Cell cycle arrest in human H1299 cells assessed as accumulation at G1 phase at 5 uM after 24 hrs using propidium iodide staining by flow cytometry (reference value: 44.8 +/- 3%); assay type: functional, cell-based; details: NCI-H1299; summary of the method: as §4
[27] = Cell cycle arrest in human H1299 cells assessed as accumulation at G2/M phase at 10 uM after 24 hrs using propidium iodide staining by flow cytometry (reference value: 21.5 +/- 0.6%); assay type: functional, cell-based; details: NCI-H1299; summary of the method: as §4
Nucleic Acid [28] = assay: Induction of pEGFP-N1 plasmid DNA interstrand cross-linking at 1 to 5 uM by alkaline agarose gel shift assay; assay type: nucleic-acid assay

O=C(Nc1ccc(N(CCCl)CCCl)cc1)Nc1ccc2ncnc(Nc3ccc(Cl)c(C(F)(F)F)c3)c2c1
IC50 (MX1 [1]): 7.44 µM
Ratio IC50 (CCRF-CEM [2]): 1.12
IC50 (CCRF-CEM [3]): 4.77 µM
IC50 (HCT-116): 5.34 µM
Ratio IC50 (CCRF-CEM [4]): 1.11
IC50 (CCRF-CEM [5]): 5.28 µM
IC50 (CCRF-CEM [6]): 5.36 µM

O=C(Nc1ccc(N(CCCl)CCCl)cc1)Nc1ccc2ncnc(Nc3cccc(F)c3)c2c1
IC50 (MX1 [1]): 10.1 µM
Ratio IC50 (CCRF-CEM [2]): 1.38
IC50 (CCRF-CEM [3]): 2.51 µM
IC50 (HCT-116): 9.62 µM
Ratio IC50 (CCRF-CEM [4]): 1.7
IC50 (CCRF-CEM [5]): 4.28 µM
IC50 (CCRF-CEM [6]): 3.46 µM

O=C(Nc1ccc(N(CCCl)CCCl)cc1)Nc1ccc2ncnc(Nc3ccc(F)cc3)c2c1
IC50 (MX1 [1]): 3.43 µM
Ratio IC50 (CCRF-CEM [2]): 4.27
IC50 (CCRF-CEM [3]): 0.74 µM
IC50 (HCT-116): 3.18 µM
IC50 (PC-3 [7]): 8.24 µM
Ratio IC50 (CCRF-CEM [4]): 1.67
IC50 (CCRF-CEM [5]): 1.24 µM
IC50 (CCRF-CEM [6]): 3.16 µM
Activity (Nucleic Acid [8]): Active
IC50 [9]: 11.6 µM

O=C(Nc1ccc(N(CCCl)CCCl)cc1)Nc1ccc2ncnc(Nc3cccc(Br)c3)c2c1
IC50 (MX1 [1]): 6.92 µM
Ratio IC50 (CCRF-CEM [2]): 4.82
IC50 (CCRF-CEM [3]): 0.95 µM
IC50 (HCT-116): 2.17 µM
IC50 (PC-3 [7]): 10.1 µM
Ratio IC50 (CCRF-CEM [4]): 2.76
IC50 (CCRF-CEM [5]): 2.62 µM
IC50 (CCRF-CEM [6]): 4.58 µM
IC50 [9]: 8.04 µM

O=C(Nc1ccc(N(CCCl)CCCl)cc1)Nc1ccc2ncnc(Nc3ccc(OCc4ccccn4)c(Cl)c3)c2c1
IC50 (MX1 [1]): 4.62 µM
Ratio IC50 (CCRF-CEM [2]): 3.24
IC50 (CCRF-CEM [3]): 1.41 µM
IC50 (HCT-116): 2.22 µM
Ratio IC50 (CCRF-CEM [4]): 1.88
IC50 (CCRF-CEM [5]): 2.65 µM
IC50 (CCRF-CEM [6]): 4.58 µM

O=C(Nc1ccc(N(CCCl)CCCl)cc1)Nc1ccc2ncnc(Nc3cccc(Cl)c3)c2c1
Activity (Mus musculus [10]): Non-toxic
Activity (Mus musculus [11]): 11%
IC50 (MX1 [1]): 7.84 µM
Activity [12]: 35.3%
Activity (Mus musculus [13]): 3%
Activity [14]: 20.6%
Ratio IC50 (CCRF-CEM [2]): 2.75
Activity (MX1 [15]): 62%
Activity [16]: 12.9%
IC50 (CCRF-CEM [3]): 1.66 µM
Activity (PC-3 [17]): 27%
IC50 (HCT-116): 7.46 µM
Activity [18]: 28.5%
Activity [19]: 23.5%
Activity [20]: 40%
IC50 (PC-3 [7]): 10.4 µM
Activity [21]: 8.9%
Ratio IC50 (CCRF-CEM [4]): 1.96
Activity [22]: 34.8%
IC50 (CCRF-CEM [5]): 3.26 µM
IC50 (CCRF-CEM [6]): 4.56 µM
Activity (Nucleic Acid [8]): Active
Activity [23]: 7.5%
Activity (Mus musculus [24]): Non-toxic
IC50 [9]: 10.5 µM
Activity [25]: 28.3%
Activity [26]: 30.5%
Activity [27]: 29.3%

N[C@@H](Cc1ccc(N(CCCl)CCCl)cc1)C(=O)O
Activity (Nucleic Acid [28]): Active

O=C(Nc1ccc(N(CCCl)CCCl)cc1)Nc1ccc2ncnc(Nc3ccc(F)c(Br)c3)c2c1
IC50 (MX1 [1]): 7.1 µM
Ratio IC50 (CCRF-CEM [2]): 1.64
IC50 (CCRF-CEM [3]): 2.68 µM
IC50 (HCT-116): 5.99 µM
Ratio IC50 (CCRF-CEM [4]): 1.77
IC50 (CCRF-CEM [5]): 4.74 µM
IC50 (CCRF-CEM [6]): 4.4 µM

O=C(Nc1ccc(N(CCCl)CCCl)cc1)Nc1ccc2ncnc(Nc3ccc(Br)cc3)c2c1
IC50 (MX1 [1]): 6.71 µM
Ratio IC50 (CCRF-CEM [2]): 1.89
IC50 (CCRF-CEM [3]): 4.64 µM
IC50 (HCT-116): 7.79 µM
Ratio IC50 (CCRF-CEM [4]): 1.7
IC50 (CCRF-CEM [5]): 7.88 µM
IC50 (CCRF-CEM [6]): 8.79 µM
